# Assay results: ChEMBL document CHEMBL1155796, “Lupane-type triterpenoids from Microtropis fokienensis and Perrottetia arisanensis and the apoptotic effect of 28-hydroxy-3-oxo-lup-20(29)-en-30-al” (J Nat Prod, 2008)
# Active and inactive are the calls of the source. The calls are words filed in the database; no cut-off is given here.
# Key:
# [1] = tested on: HL-60; test: Cell cycle arrest in human HL60 cells assessed as accumulation at S cells at 5 ug/ml after 24 hrs; assay type: functional
# Outline: (§1)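 Treated and control HL60 cells harvested, washed in cold PBS, fixed in 70% ethanol and held at 4 °C. […] DNA content read by flow cytometry. Fractions in sub-G1, G0/G1, S and G2/M assigned by cell-cycle modelling software.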
# [2] = tested on: A549; test: Cytotoxicity against human A549 cells by MTT assay; assay type: functional, cell-based
# Outline: (§2)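 Freshly trypsinized cells were seeded at 5000-10 000 per well, and compounds were added from DMSO stocks and left for 3 days. Attached cells were then given MTT ([…], 1 h) and dissolved in DMSO, with absorbance read at 550 nm.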
# [3] = tested on: HL-60; test: Cell cycle arrest in human HL60 cells assessed as accumulation at G2 cells at 5 ug/ml after 24 hrs; assay type: functional; outline: as §1
# [4] = tested on: HL-60; test: Cell cycle arrest in human HL60 cells assessed as accumulation at subG1 cells at 5 ug/ml after 24 hrs; assay type: functional; outline: as §1
# [5] = tested on: MDA-MB-231; test: Cytotoxicity against human MDA-MB-231 cells by MTT assay; assay type: functional, cell-based; outline: as §2
# [6] = tested on: HL-60; test: Induction of apoptosis in human HL60 cells assessed as PARP cleavage by Western blotting; assay type: functional, cell-based
# Outline: (§3)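 Lysate cleared at 20000g, 30 min, 4 °C and protein measured by BCA. 50 µg resolved on 12% SDS-PAGE, blotted to PVDF and probed for PARP, Bax and Bcl-2, with β-tubulin as loading control.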
# [7] = tested on: MCF7; test: Cytotoxicity against human MCF7 cells by MTT assay; assay type: functional, cell-based; outline: as §2
# [8] = tested on: HL-60; test: Cell cycle arrest in human HL60 cells assessed as accumulation at subG1 cells at 2.5 ug/ml after 24 hrs; assay type: functional; outline: as §1
# [9] = tested on: Ca9-22; test: Cytotoxicity against human sCa9-22 cells by MTT assay; assay type: functional, cell-based; outline: as §2
# [10] = Cytotoxicity against human Hep3B cells by MTT assay; assay type: functional, cell-based, Hep 3B2; outline: as §2
# [11] = tested on: HL-60; test: Cell cycle arrest in human HL60 cells assessed as accumulation at G0/G1 cells at 5 ug/ml after 24 hrs; assay type: functional; outline: as §1
# [12] = tested on: HL-60; test: Cell cycle arrest in human HL60 cells assessed as accumulation at G2 cells at 0.625 ug/ml after 24 hrs by flow cytometry; assay type: functional; outline: as §1
# [13] = tested on: HL-60; test: Cell cycle arrest in human HL60 cells assessed as accumulation at G0/G1 cells at 2.5 ug/ml after 24 hrs; assay type: functional; outline: as §1
# [14] = tested on: HL-60; test: Cell cycle arrest in human HL60 cells assessed as accumulation at G2 cells at 2.5 ug/ml after 24 hrs; assay type: functional; outline: as §1
# [15] = tested on: HL-60; test: Cell cycle arrest in human HL60 cells assessed as accumulation at G0/G1 cells at 1.250 ug/ml after 24 hrs; assay type: functional; outline: as §1
# [16] = tested on: HL-60; test: Induction of apoptosis in human HL60 cells assessed as effect on Bcl2 protein level by Western blotting; assay type: functional, cell-based; outline: as §3
# [17] = tested on: HL-60; test: Cell cycle arrest in human HL60 cells assessed as accumulation at subG1 cells at 1.250 ug/ml after 24 hrs; assay type: functional; outline: as §1
# [18] = tested on: HL-60; test: Cell cycle arrest in human HL60 cells assessed as accumulation at G2 cells at 1.250 ug/ml after 24 hrs; assay type: functional; outline: as §1
# [19] = tested on: HepG2; test: Cytotoxicity against human HepG2 cells by MTT assay; assay type: functional, cell-based; outline: as §2
# [20] = tested on: HL-60; test: Cell cycle arrest in human HL60 cells assessed as accumulation at G0/G1 cells at 0.625 ug/ml after 24 hrs by flow cytometry; assay type: functional; outline: as §1
# [21] = tested on: HL-60; test: Cell cycle arrest in human HL60 cells assessed as accumulation at S cells at 2.5 ug/ml after 24 hrs; assay type: functional; outline: as §1
# [22] = tested on: HL-60; test: Cell cycle arrest in human HL60 cells assessed as accumulation at S cells at 0.625 ug/ml after 24 hrs by flow cytometry; assay type: functional; outline: as §1
# [23] = tested on: HL-60; test: Induction of apoptosis in human HL60 cells assessed as increase in Bax protein level by Western blotting; assay type: functional, cell-based; outline: as §3
# [24] = tested on: HL-60; test: Cell cycle arrest in human HL60 cells assessed as accumulation at subG1 cells at 0.625 ug/ml after 24 hrs by flow cytometry; assay type: functional; outline: as §1
# [25] = tested on: HL-60; test: Cell cycle arrest in human HL60 cells assessed as accumulation at S cells at 1.250 ug/ml after 24 hrs; assay type: functional; outline: as §1
# [26] = tested on: HL-60; test: Cytotoxicity against human HL60 cells by MTT assay; assay type: functional, cell-based; outline: as §2
# [27] = tested on: B16; test: Cytotoxicity against mouse B16 cells; assay type: functional, cell-based
SMILES,IC50 [2] [µg/mL],IC50 [5] [µg/mL],IC50 [7] [µg/mL],IC50 [9] [µg/mL],IC50 [10] [µg/mL],IC50 [19] [µg/mL],IC50 [26] [µg/mL],IC50 [27] [µg/mL],further results
C=C(C=O)[C@@H]1CC[C@]2(CO)CC[C@]3(C)[C@H](CC[C@@H]4[C@@]5(C)CCC(=O)C(C)(C)[C@@H]5CC[C@]43C)[C@@H]12,16.4,7.9,2.9,1.4,4.7,12.6,1.6,,Activity [1]: 19.8%; Activity [3]: 7.8%; Activity [4]: 57.8%; Activity [6]: Active; Activity [8]: 10.2%; Activity [11]: 14.6%; Activity [12]: 13.9%; Activity [13]: 56%; Activity [14]: 11.5%; Activity [15]: 55.5%; Activity [16]: inactive; Activity [17]: 2.8%; Activity [18]: 11.2%; Activity [20]: 54.2%; Activity [21]: 22.3%; Activity [22]: 30.3%; Activity [23]: Active; Activity [24]: 1.6%; Activity [25]: 30.5%
C=C(CO)[C@@H]1CC[C@]2(C)CC[C@]3(C)[C@H](CC[C@@H]4[C@@]5(C)CCC(=O)C(C)(C)[C@@H]5CC[C@]43C)[C@@H]12,,,,,,,,9.2,
C=C(C)[C@@H]1CC[C@]2(CO)CC[C@]3(C)[C@H](CC[C@@H]4[C@@]5(C)CC[C@@H](O)C(C)(C)[C@@H]5CC[C@]43C)[C@@H]12 [3-EPI-BETULIN],15.7,> 20,16,> 20,9.3,6.7,1.7,,
C=C(C)[C@@H]1CC[C@]2(C(=O)O)CC[C@]3(C)[C@H](CC[C@@H]4[C@@]5(C)CC[C@H](O)C(C)(C)[C@@H]5CC[C@]43C)[C@@H]12 [BETULINIC ACID],2.8,3.5,4,> 20,1.7,3.1,2,5,
COc1cccc2c1C(=O)c1c(O)c3c(c(O)c1C2=O)C[C@@](O)(C(=O)CO)C[C@@H]3O[C@H]1C[C@H](N)[C@H](O)[C@H](C)O1 [DOXORUBICIN],,0.15,0.32,0.09,0.27,0.17,0.003,,
C=C(C)[C@@H]1CC[C@]2(C(=O)O)CC[C@]3(C)[C@H](CC[C@@H]4[C@@]5(C)CC[C@@H](O)C(C)(C)[C@@H]5CC[C@]43C)[C@@H]12 [EPIBETULINIC ACID],9.7,9.2,9.7,,8.1,9.3,2.3,,
